Efficacy, EC50 and inhibition data for eight molecules are collected here from ChEMBL document CHEMBL3085766, “Synthesis, ex vivo and in silico studies of 3-cyano-2-pyridone derivatives with vasorelaxant activity” (Eur J Med Chem, 2013).

The subject of one test is Aorta. In words: Vasorelaxant activity in rat endothelium-intact thoracic aortic ring assessed as inhibition of noradrenaline-induced contraction relative to control. Type of test: functional. The essentials: (§1)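 Isometric tension of isolated rat thoracic aorta rings, endothelium intact or removed, recorded with a force transducer. After stabilization, rings were challenged with […] for 10 min and washed in fresh Krebs solution. This was done three times at 30-min intervals. Endothelial status was confirmed by […] relaxation in the last contraction. Rings were then contracted with NA and given quarter-log cumulative concentrations; EC50 derived.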
Consider `CCOC(=O)c1c(C)[nH]c(=O)c(C#N)c1-c1ccc([N+](=O)[O-])cc1`, for which the Efficacy is reported as 98%.

With `CCOC(=O)c1c(C)[nH]c(=O)c(C#N)c1-c1ccncc1`, the Efficacy was found to be 85.47%.

Turning to `CCOC(=O)c1c(C)[nH]c(=O)c(C#N)c1-c1cccc(Cl)c1`, the Efficacy was found to be 97%.

Regarding `CCOC(=O)c1c(C)[nH]c(=O)c(C#N)c1-c1cccs1`, the Efficacy is given as 100%.

Regarding `CCOC(=O)c1c(C)[nH]c(=O)c(C#N)c1-c1ccc([N+](=O)[O-])cc1[N+](=O)[O-]`, the Efficacy is reported as 97%.

Consider `C[N+](C)(C)CCOC(N)=O.[Cl-]` [CARBACHOL], for which the Efficacy worked out at 74.06%.

As to `CCOC(=O)c1c(C)[nH]c(=O)c(C#N)c1-c1ccco1`, the Efficacy was 100%.

The test system of a further test is Aorta. The experiment in a line: Vasorelaxant activity in rat endothelium-denuded thoracic aortic ring assessed as inhibition of noradrenaline-induced contraction relative to control. Type of test: functional. The method in brief:
as §1
For `CCOC(=O)c1c(C)[nH]c(=O)c(C#N)c1-c1ccc([N+](=O)[O-])cc1`, the Efficacy worked out at 95%.

`CCOC(=O)c1c(C)[nH]c(=O)c(C#N)c1-c1ccncc1`: the Efficacy is 86.4%.

Turning to `CCOC(=O)c1c(C)[nH]c(=O)c(C#N)c1-c1cccc(Cl)c1`, the Efficacy is on record as 99%.

As to `CCOC(=O)c1c(C)[nH]c(=O)c(C#N)c1-c1cccs1`, the Efficacy was 99%.

Regarding `CCOC(=O)c1c(C)[nH]c(=O)c(C#N)c1-c1ccc([N+](=O)[O-])cc1[N+](=O)[O-]`, the Efficacy is listed as 99%.

On to `CCOC(=O)c1c(C)[nH]c(=O)c(C#N)c1-c1ccco1`, for which the Efficacy turned out to be 93%.

Regarding `COC(=O)C1=C(C)NC(C)=C(C(=O)OC)C1c1ccccc1[N+](=O)[O-]` [NIFEDIPINE], the Efficacy was 97%.

The test system of the next test is Aorta. The experiment in a line: Vasorelaxant activity in rat endothelium-denuded thoracic aortic ring assessed as inhibition of noradrenaline-induced contraction. Format: functional, tissue-based. The method in brief: as §1
Broadly, the EC50 is the concentration giving half of the maximal effect. On to `CCOC(=O)c1c(C)[nH]c(=O)c(C#N)c1-c1ccc([N+](=O)[O-])cc1`, for which the EC50 was 8.2 µM and the inhibition entry was “Dose-dependent effect”.

As to `CCOC(=O)c1c(C)[nH]c(=O)c(C#N)c1-c1ccncc1`, the EC50 was 178 µM and the inhibition entry is “Dose-dependent effect”.

Turning to `CCOC(=O)c1c(C)[nH]c(=O)c(C#N)c1-c1cccc(Cl)c1`, the EC50 was 62 µM and the inhibition entry was “Dose-dependent effect”.

With `CCOC(=O)c1c(C)[nH]c(=O)c(C#N)c1-c1cccs1`, the EC50 was 12 µM and the inhibition result is “Dose-dependent effect”.

Turning to `CCOC(=O)c1c(C)[nH]c(=O)c(C#N)c1-c1ccc([N+](=O)[O-])cc1[N+](=O)[O-]`, the EC50 came to 3.6 µM and the inhibition entry is “Dose-dependent effect”.

On to `CCOC(=O)c1c(C)[nH]c(=O)c(C#N)c1-c1ccco1`, for which the EC50 came to 31 µM and the inhibition result is “Dose-dependent effect”.

Take `COC(=O)C1=C(C)NC(C)=C(C(=O)OC)C1c1ccccc1[N+](=O)[O-]` [NIFEDIPINE]: the EC50 came to 0.03 µM.

The subject of the next test is Aorta. In words: Vasorelaxant activity in rat endothelium-intact thoracic aortic ring assessed as inhibition of noradrenaline-induced contraction. Format: functional, tissue-based. The essentials:
as §1
In the case of `CCOC(=O)c1c(C)[nH]c(=O)c(C#N)c1-c1ccc([N+](=O)[O-])cc1`, the EC50 amounted to 7 µM.

As for `CCOC(=O)c1c(C)[nH]c(=O)c(C#N)c1-c1ccncc1`, the EC50 turned out to be 270 µM.

For `CCOC(=O)c1c(C)[nH]c(=O)c(C#N)c1-c1cccc(Cl)c1`, the concentration giving a half-maximal response (EC50) is 85 µM.

As for `CCOC(=O)c1c(C)[nH]c(=O)c(C#N)c1-c1cccs1`, the EC50 was found to be 5 µM.

For `CCOC(=O)c1c(C)[nH]c(=O)c(C#N)c1-c1ccc([N+](=O)[O-])cc1[N+](=O)[O-]`, the EC50 came to 4.4 µM.

`C[N+](C)(C)CCOC(N)=O.[Cl-]` [CARBACHOL]: the EC50 was found to be 0.3 µM.

For the molecule `CCOC(=O)c1c(C)[nH]c(=O)c(C#N)c1-c1ccco1`, the EC50 was 22 µM.
